Laboratory results taken from ChEMBL document CHEMBL4007417, “Target Elucidation by Cocrystal Structures of NADH-Ubiquinone Oxidoreductase of Plasmodium falciparum (PfNDH2) with Small Molecule To Eliminate Drug-Resistant Malaria” (J Med Chem, 2017).
The source made the active and inactive calls. The rule behind the calls is not given here.

How the values were obtained:
Plasmodium falciparum [1] = test: Antimalarial activity against dihydroartemisinin-resistant asexual blood stage Plasmodium falciparum 803 assessed as reduction in parasite recrudescence at 10 times EC50 for 72 hrs measured after 28 days post invasion by Giemsa staining-based light microscopic analysis; type: functional
Procedure, shortened: (§1)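 Parasite cultures exposed for 72 h to 10× EC50 of inhibitor. Drug then removed and cultures maintained for 28 days post treatment. Recrudescence monitored by microscopy.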

Plasmodium yoelii [2] = test: Antimalarial activity against Plasmodium yoelii YM infected in BALB/c mouse assessed as time duration for parasite cure at 10 mg/kg, sc administered QD for 4 days starting at 96 hrs post infection by Giemsa-staining based microscopic analysis; type: functional
Procedure, shortened: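 P. yoelii-infected mice, n=3 per group. Subcutaneous injection once daily for 4 days starting at 96 h post infection. Parasitemia followed on blood-smear microscopy, with inhibition measured at 24 h post treatment. Cure time taken as the minimum period to cure all mice; survival recorded at 40 days. DMSO controls included.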

Plasmodium falciparum [3] = test: Antimalarial activity against […] asexual blood stage Plasmodium falciparum 3D7 assessed as reduction in parasite recrudescence at 10 times EC50 for 72 hrs measured after 28 days post invasion by Giemsa staining-based light microscopic analysis; type: functional; procedure, shortened: as §1
Plasmodium yoelii [4] = test: Antimalarial activity against Plasmodium yoelii YM infected in BALB/c mouse assessed as mouse survival at 10 mg/kg, sc administered BID for 4 days starting at 96 hrs post infection, 8 hrs apart by Giemsa-staining based microscopic analysis; type: functional
Procedure, shortened: (§2)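 Mice inoculated with 1×106 P. yoelii parasites. Subcutaneous dosing for 4 days starting 96 h post infection, given once daily or twice daily 8 h apart. Parasitemia followed on Giemsa-stained blood smears. Survival recorded at 40 days post infection; groups of n=3. DMSO-only mice served as untreated controls.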

Plasmodium falciparum [5] = test: Antimalarial activity against multi drug-resistant asexual blood stage Plasmodium falciparum Fab9 after 72 hrs by SYBR green-based fluorometric analysis; type: functional; details: Fab9, 72 h
Procedure, shortened: (§3)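 Mid-ring-stage cultures (~6-10 h post-invasion) at 1% parasitemia and 2% hematocrit, in triplicate. Twofold serial dilutions from a top concentration of 100 nM. Incubated 72 h at 37 °C under 5% CO2/5% O2/90% N2. Lysis buffer containing 5×SYBR Green I added, 20 min in the dark, fluorescence read at ex 485/em 538 nm. EC50 derived.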

Plasmodium falciparum [6] = test: Synergistic antimalarial activity against Plasmodium falciparum in presence of quinine; type: functional
Procedure, shortened: (§4)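 In vitro drug interaction analyses with other antimalarials against P. falciparum. Experiments repeated three times; error bars s.e.m.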

[7] = Inhibition of Plasmodium falciparum wild type NDH2 expressed in Escherichia coli BL21 using NADH and ubiquinone-1 as substrate by spectrophotometric analysis
Procedure, shortened: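 Recombinant PfNDH2 activity measured spectrophotometrically at 25 °C. Buffer: 50 mM MOPS pH 7.0, 150 mM NaCl, 1 mM EDTA, 0.01% Triton X-100. Substrates 50 µM NADH and 30 µM ubiquinone-1, with 0.5 nM enzyme and selected inhibitor concentrations.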

Plasmodium yoelii [8] = test: Antimalarial activity against Plasmodium yoelii YM infected in BALB/c mouse assessed as parasite growth inhibition at 90 mg/kg, sc administered BID for 4 days starting at 96 hrs post infection, 8 hrs apart by Giemsa-staining based microscopic analysis; type: functional; details: read-out: GI
Procedure, shortened: (§5)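 P. yoelii-infected mice, n=3 per group. Subcutaneous injection twice daily, 8 h apart, for 4 days starting at 96 h post infection. Growth inhibition read from blood smears at 24 h post treatment. Cure time taken as the minimum period to cure all mice in the group. DMSO controls included.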

Plasmodium yoelii [9] = test: Antimalarial activity against Plasmodium yoelii YM infected in BALB/c mouse assessed as time duration for parasite cure at 90 mg/kg, sc administered BID for 4 days starting at 96 hrs post infection, 8 hrs apart by Giemsa-staining based microscopic analysis; type: functional; procedure, shortened: as §5
[10] = Inhibition of Plasmodium falciparum NDH2 N92R/S497R double mutant expressed in Escherichia coli DH5alpha competent cells using NADH and ubiquinone-1 as substrate by spectrophotometric analysis
Procedure, shortened: (§6)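 Recombinant PfNDH2 point or double mutants assayed spectrophotometrically at 25 °C. Buffer: 50 mM MOPS pH 7.0, 150 mM NaCl, 1 mM EDTA, 0.01% Triton X-100. Substrates 50 µM NADH and 30 µM ubiquinone-1, with 0.5 nM enzyme and selected inhibitor concentrations.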

Plasmodium falciparum [11] = test: Antimalarial activity against quinine-resistant asexual blood stage Plasmodium falciparum C2A after 72 hrs by SYBR green-based fluorometric analysis; type: functional; procedure, shortened: as §3
Plasmodium falciparum [12] = test: Antimalarial activity against multi drug-resistant asexual blood stage Plasmodium falciparum D10 after 72 hrs by SYBR green-based fluorometric analysis; type: functional; details: D10, 72 h; procedure, shortened: as §3
Plasmodium yoelii [13] = test: Antimalarial activity against Plasmodium yoelii YM infected in BALB/c mouse assessed as mouse survival at 90 mg/kg, sc administered BID for 4 days starting at 96 hrs post infection, 8 hrs apart by Giemsa-staining based microscopic analysis; type: functional; procedure, shortened: as §2
Plasmodium yoelii [14] = test: Antimalarial activity against Plasmodium yoelii YM infected in BALB/c mouse assessed as parasite growth inhibition at 10 mg/kg, sc administered BID for 4 days starting at 96 hrs post infection, 8 hrs apart by Giemsa-staining based microscopic analysis; type: functional; details: read-out: GI; procedure, shortened: as §5
Plasmodium falciparum [15] = test: Antimalarial activity against chloroquine/quinine-resistant asexual blood stage Plasmodium falciparum S35 after 72 hrs by SYBR green-based fluorometric analysis; type: functional; details: S35, 72 h; procedure, shortened: as §3
[16] = Inhibition of Plasmodium falciparum NDH2 D171R mutant expressed in Escherichia coli DH5alpha competent cells using NADH and ubiquinone-1 as substrate by spectrophotometric analysis; procedure, shortened: as §6
Plasmodium falciparum [17] = test: Antimalarial activity against sulfadoxine-pyrimethamine/mefloquine resistant asexual blood stage Plasmodium falciparum CP286 after 72 hrs by SYBR green-based fluorometric analysis; type: functional; details: CP286, 72 h; procedure, shortened: as §3
Plasmodium yoelii [18] = test: Antimalarial activity against Plasmodium yoelii YM infected in BALB/c mouse assessed as time duration for parasite cure at 30 mg/kg, sc administered BID for 4 days starting at 96 hrs post infection, 8 hrs apart by Giemsa-staining based microscopic analysis; type: functional; procedure, shortened: as §5
Plasmodium falciparum [19] = test: Antimalarial activity against […] asexual blood stage Plasmodium falciparum 3D7 after 72 hrs by SYBR green-based fluorometric analysis; type: functional; details: 3D7, 72 h; procedure, shortened: as §3
Plasmodium falciparum [20] = test: Antimalarial activity against chloroquine/quinine/sulfadoxine-pyrimethamine/amodiaquine-resistant asexual blood stage Plasmodium falciparum PC26 after 72 hrs by SYBR green-based fluorometric analysis; type: functional; details: PC26, 72 h; procedure, shortened: as §3
Plasmodium falciparum [21] = test: Antimalarial activity against chloroquine-resistant asexual blood stage Plasmodium falciparum GB4 after 72 hrs by SYBR green-based fluorometric analysis; type: functional; details: GB4, 72 h; procedure, shortened: as §3
Plasmodium falciparum [22] = test: Synergistic antimalarial activity against Plasmodium falciparum in presence of dihydroartemisinin; type: functional; procedure, shortened: as §4
Plasmodium yoelii [23] = test: Antimalarial activity against Plasmodium yoelii YM infected in BALB/c mouse assessed as parasite growth inhibition at 5 mg/kg, sc administered QD for 4 days starting at 2 hrs post infection by Giemsa-staining based microscopic analysis; type: functional; details: read-out: GI
Procedure, shortened: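 P. yoelii-infected mice, n=3 per group. Subcutaneous injection once daily for 4 days starting at 2 h post infection. Growth inhibition determined at 24 h post treatment by blood-smear microscopy. Cure time taken as the minimum period to cure all mice in the group.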

## Cc1c(-c2ccc(Cc3ccc(OC(F)(F)F)cc3)cc2)[nH]c2cccc(F)c2c1=O
Plasmodium falciparum [1]
  Activity: Active
Plasmodium yoelii [2]
  Time: 17 days
Plasmodium falciparum [3]
  Activity: Active
Plasmodium yoelii [4]
  survival at 10 mg/kg: 100%
Plasmodium falciparum [5]
  EC50: 6.25 nM
Plasmodium falciparum [6]
  fractional inhibitory concentration index (FICI): 2.33
[7]
  IC50: 3.73 nM
Plasmodium yoelii [8]
  inhibition in vivo at 90 mg/kg: 100%
Plasmodium yoelii [9]
  Time: 4 days
[10]
  IC50: 123 nM
Plasmodium falciparum [11]
  EC50: 7.18 nM
Plasmodium falciparum [12]
  EC50: 9.18 nM
Plasmodium yoelii [13]
  survival at 90 mg/kg: 100%
Plasmodium yoelii [14]
  inhibition in vivo at 10 mg/kg: 100%
Plasmodium falciparum [15]
  EC50: 5.48 nM
[16]
  IC50: 9.74 nM
Plasmodium falciparum [17]
  EC50: 9.58 nM
Plasmodium yoelii [18]
  Time: 4 days
Plasmodium falciparum [19]
  EC50: 11.3 nM
Plasmodium falciparum [20]
  EC50: 5.92 nM
Plasmodium falciparum [21]
  EC50: 8.16 nM
Plasmodium falciparum [22]
  fractional inhibitory concentration index (FICI): 0.56
Plasmodium yoelii [23]
  inhibition in vivo at 5 mg/kg: 100%
